Test results from ChEMBL document CHEMBL4765235, “Discovery of N-[Bis(4-methoxyphenyl)methyl]-4-hydroxy-2-(pyridazin-3-yl)pyrimidine-5-carboxamide (MK-8617), an Orally Active Pan-Inhibitor of Hypoxia-Inducible Factor Prolyl Hydroxylase 1-3 (HIF PHD1-3) for the Treatment of Anemia” (J Med Chem, 2016).

Assays:
[1] = target: Voltage-gated inwardly rectifying potassium channel KCNH2 (Homo sapiens, UniProt Q12809); assay: Inhibition of human ERG
[2] = Oral bioavailability in rat at 2 mg/kg; type: ADME, organism-based; conditions: in vivo
[3] = Cmax in rat at 2 mg/kg, po or 1 mg/kg, iv; type: ADME, organism-based; parameters: dose 2 mg/kg; conditions: in vivo
[4] = Volume of distribution at steady state in rat at 2 mg/kg, po or 1 mg/kg, iv; type: ADME, organism-based; conditions: in vivo, read-out: Vdss
[5] = Half life in rat at 2 mg/kg, po or 1 mg/kg, iv; type: ADME, organism-based; conditions: in vivo
[6] = Protein binding in dog plasma assessed as unbound fraction at 1 mg/kg, po or 0.5 mg/kg, iv; type: ADME, organism-based, Canis lupus familiaris; conditions: read-out: PPB
[7] = Half life in rhesus monkey at 1 mg/kg, po or 0.5 mg/kg, iv; type: ADME, organism-based, Macaca mulatta; conditions: in vivo
How it was run: (§1)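 Single-dose PK at 1 mg/kg po and 0.5 mg/kg iv. Mouse clearance is from blood; dog and rhesus clearance is from plasma. Mouse vehicle, both routes: DMSO:PEG400:water (5:40:55, v/v/v). Dog and monkey iv vehicle: PEG200:12%HPCD:water (30:12:58 v/v/v). Dog and monkey po vehicle: Imwitor:Tween (1:1 w/w).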

Prolyl hydroxylase EGLN3 = Prolyl hydroxylase EGLN3 (Homo sapiens, UniProt Q9H6Z9); assay: Inhibition of FLAG-tagged full-length HIF-PHD3 (unknown origin) expressed in baculovirus infected Sf9 cells using 2-oxoglutarate and HIF1alpha biotinyl-DLDLEMLAPYIPMDDDFQL as peptide substrates preincubated for 30 mins followed by substrate addition and measured after 2 hrs by LANCE assay
Cytochrome P450 2B6 = target: T1, Cytochrome P450 2B6 (Homo sapiens, UniProt P20813); assay: Inhibition of CYP2B6 (unknown origin); type: ADME
T1 sequence (P20813 whole entry): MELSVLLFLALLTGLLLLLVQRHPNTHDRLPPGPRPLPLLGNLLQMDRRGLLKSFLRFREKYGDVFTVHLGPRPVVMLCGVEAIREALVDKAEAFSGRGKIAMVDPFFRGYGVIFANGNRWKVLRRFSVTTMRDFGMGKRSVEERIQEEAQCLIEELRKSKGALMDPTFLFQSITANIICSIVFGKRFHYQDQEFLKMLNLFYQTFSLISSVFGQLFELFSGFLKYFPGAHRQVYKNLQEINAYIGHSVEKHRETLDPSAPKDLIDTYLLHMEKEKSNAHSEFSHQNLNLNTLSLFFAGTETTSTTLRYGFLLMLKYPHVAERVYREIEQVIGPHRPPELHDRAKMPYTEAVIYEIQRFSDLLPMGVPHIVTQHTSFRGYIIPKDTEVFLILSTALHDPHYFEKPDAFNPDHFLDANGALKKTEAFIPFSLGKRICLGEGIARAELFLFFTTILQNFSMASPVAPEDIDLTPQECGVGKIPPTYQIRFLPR

Cytochrome P450 2C9 = Cytochrome P450 2C9 (Homo sapiens, UniProt P11712); assay: Inhibition of CYP2C9 (unknown origin); type: ADME
Cytochrome P450 2C8 = target: T2, Cytochrome P450 2C8 (Homo sapiens, UniProt P10632); assay: Reversible inhibition of CYP2C8 (unknown origin); type: ADME
T2 sequence (P10632 whole entry): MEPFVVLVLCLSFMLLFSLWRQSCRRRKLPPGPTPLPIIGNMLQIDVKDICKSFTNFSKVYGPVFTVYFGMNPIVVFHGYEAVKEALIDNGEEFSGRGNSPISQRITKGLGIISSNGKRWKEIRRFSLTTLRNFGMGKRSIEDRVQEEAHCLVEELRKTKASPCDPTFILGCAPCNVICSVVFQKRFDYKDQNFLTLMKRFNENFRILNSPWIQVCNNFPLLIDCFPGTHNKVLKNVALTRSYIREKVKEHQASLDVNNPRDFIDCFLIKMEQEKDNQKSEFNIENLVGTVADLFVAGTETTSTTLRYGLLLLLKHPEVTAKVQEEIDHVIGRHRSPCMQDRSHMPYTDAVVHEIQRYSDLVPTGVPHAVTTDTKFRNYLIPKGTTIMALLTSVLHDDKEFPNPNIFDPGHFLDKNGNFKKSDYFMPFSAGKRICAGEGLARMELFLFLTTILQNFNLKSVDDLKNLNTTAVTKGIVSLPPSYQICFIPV

[8] = Metabolic stability in rat liver microsomes assessed as metabolic turnover at 10 uM measured after 60 mins in presence of NADPH; type: ADME, Microsome; conditions: read-out: Drug metabolism
How it was run: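 Tritiated compound incubated with rat or monkey liver microsomes supplemented with NADPH; metabolic turnover monitored.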

[9] = Metabolic stability in human liver microsomes assessed as metabolic turnover at 10 uM measured after 60 mins in presence of NADPH; type: ADME, Microsome; conditions: read-out: Drug metabolism
[10] = Drug metabolism in rat liver microsomes assessed as O-demethylated metabolite formation; type: ADME, Microsome
[11] = Drug metabolism in monkey liver microsomes assessed as O-demethylated metabolite formation; type: ADME, Macaca mulatta, Microsome; conditions: rhesus monkey
[12] = Oral bioavailability in C57BL/6J mouse at 1 mg/kg; type: ADME, organism-based; conditions: in vivo
How it was run: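 C57BL/6J mice dosed 1 mg/kg po and 0.5 mg/kg iv, both in DMSO:PEG400:water (5:40:55, v/v/v).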

[13] = Blood clearance in C57BL/6J mouse at 1 mg/kg, po or 0.5 mg/kg, iv; type: ADME, organism-based; conditions: whole blood; how it was run: as §1
[14] = Plasma clearance in dog at 1 mg/kg, po or 0.5 mg/kg, iv; type: ADME, organism-based, Canis lupus familiaris
How it was run: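 Dog and rhesus monkey dosed 1 mg/kg po and 0.5 mg/kg iv. The iv vehicle was PEG200:12%HPCD:water (30:12:58 v/v/v); the po vehicle was Imwitor:Tween (1:1 w/w). Clearance was measured in plasma. Protein binding was measured in 100% serum.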

[15] = Drug recovery in fasted bile-duct cannulated Sprague-Dawley rat bile at 5 mg/kg, po using [3H]-labeled compound measured after 48 hrs; type: ADME, organism-based; conditions: in vivo
[16] = Drug recovery in fasted bile-duct cannulated Sprague-Dawley rat urine assessed as metabolically unchanged parent compound at 5 mg/kg, po using [3H]-labeled compound measured after 48 hrs; type: ADME, organism-based; conditions: in vivo
[17] = Cmax in Sprague-Dawley rat at 1.5 mg/kg, po administered as single dose measured at 6 hrs; type: ADME, organism-based; parameters: route oral, time 6 hrs, dose 1.5 mg/kg; conditions: in vivo
[18] = Cmax in Sprague-Dawley rat at 5 mg/kg, po administered as single dose measured at 6 hrs; type: ADME, organism-based; parameters: route oral, dose 5 mg/kg, time 6 hrs; conditions: in vivo
[19] = Cmax in Sprague-Dawley rat at 15 mg/kg, po administered as single dose measured at 6 hrs; type: ADME, organism-based; parameters: route oral, time 6 hrs, dose 15 mg/kg; conditions: in vivo
[20] = Toxicity in Sprague-Dawley rat assessed as change in hemoglobin levels at 1.5 mg/kg, po QD administered for 4 weeks and measured post last dose; type: organism-based; conditions: in vivo, 672 h
[21] = Toxicity in Sprague-Dawley rat assessed as change in hemoglobin levels at 15 mg/kg, po QD administered for 4 weeks and measured post last dose; type: organism-based; conditions: in vivo, 672 h
[22] = target: Hypoxia-inducible factor 1-alpha inhibitor (Homo sapiens) (UniProt Q9NWT6); assay: Inhibition of FIH (unknown origin) using 2-oxoglutarate and biotinyl-SMDESGLPQLTSYDAEVNAPIQGSRNLLQGEELLR CAD peptide as substrate preincubated for 10 mins followed by substrate addition and measured after 1 hr by RapidFire Mass spectrometry

Sequence of Cytochrome P450 2C9 (P11712 whole entry): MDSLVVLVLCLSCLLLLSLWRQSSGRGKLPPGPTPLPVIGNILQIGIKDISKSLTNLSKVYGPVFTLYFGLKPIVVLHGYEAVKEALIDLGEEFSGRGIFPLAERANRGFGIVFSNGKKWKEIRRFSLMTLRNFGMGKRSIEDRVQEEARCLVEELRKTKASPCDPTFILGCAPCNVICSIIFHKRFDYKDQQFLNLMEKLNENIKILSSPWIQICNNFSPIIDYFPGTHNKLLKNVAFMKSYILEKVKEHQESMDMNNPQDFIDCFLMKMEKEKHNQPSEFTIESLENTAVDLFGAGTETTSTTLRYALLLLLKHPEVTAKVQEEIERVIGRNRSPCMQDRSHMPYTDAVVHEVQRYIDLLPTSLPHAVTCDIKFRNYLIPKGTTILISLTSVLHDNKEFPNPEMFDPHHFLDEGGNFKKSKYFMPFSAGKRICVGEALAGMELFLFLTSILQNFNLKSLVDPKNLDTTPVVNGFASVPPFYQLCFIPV
Sequence of Prolyl hydroxylase EGLN3 (Q9H6Z9 whole entry): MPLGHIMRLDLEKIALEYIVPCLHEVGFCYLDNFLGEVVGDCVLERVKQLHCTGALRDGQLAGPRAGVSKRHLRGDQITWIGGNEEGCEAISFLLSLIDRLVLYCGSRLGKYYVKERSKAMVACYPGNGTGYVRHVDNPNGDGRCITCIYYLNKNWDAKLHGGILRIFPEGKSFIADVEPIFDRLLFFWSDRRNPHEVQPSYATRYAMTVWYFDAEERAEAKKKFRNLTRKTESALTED
Sequence of Voltage-gated inwardly rectifying potassium channel KCNH2 (Q12809 whole entry): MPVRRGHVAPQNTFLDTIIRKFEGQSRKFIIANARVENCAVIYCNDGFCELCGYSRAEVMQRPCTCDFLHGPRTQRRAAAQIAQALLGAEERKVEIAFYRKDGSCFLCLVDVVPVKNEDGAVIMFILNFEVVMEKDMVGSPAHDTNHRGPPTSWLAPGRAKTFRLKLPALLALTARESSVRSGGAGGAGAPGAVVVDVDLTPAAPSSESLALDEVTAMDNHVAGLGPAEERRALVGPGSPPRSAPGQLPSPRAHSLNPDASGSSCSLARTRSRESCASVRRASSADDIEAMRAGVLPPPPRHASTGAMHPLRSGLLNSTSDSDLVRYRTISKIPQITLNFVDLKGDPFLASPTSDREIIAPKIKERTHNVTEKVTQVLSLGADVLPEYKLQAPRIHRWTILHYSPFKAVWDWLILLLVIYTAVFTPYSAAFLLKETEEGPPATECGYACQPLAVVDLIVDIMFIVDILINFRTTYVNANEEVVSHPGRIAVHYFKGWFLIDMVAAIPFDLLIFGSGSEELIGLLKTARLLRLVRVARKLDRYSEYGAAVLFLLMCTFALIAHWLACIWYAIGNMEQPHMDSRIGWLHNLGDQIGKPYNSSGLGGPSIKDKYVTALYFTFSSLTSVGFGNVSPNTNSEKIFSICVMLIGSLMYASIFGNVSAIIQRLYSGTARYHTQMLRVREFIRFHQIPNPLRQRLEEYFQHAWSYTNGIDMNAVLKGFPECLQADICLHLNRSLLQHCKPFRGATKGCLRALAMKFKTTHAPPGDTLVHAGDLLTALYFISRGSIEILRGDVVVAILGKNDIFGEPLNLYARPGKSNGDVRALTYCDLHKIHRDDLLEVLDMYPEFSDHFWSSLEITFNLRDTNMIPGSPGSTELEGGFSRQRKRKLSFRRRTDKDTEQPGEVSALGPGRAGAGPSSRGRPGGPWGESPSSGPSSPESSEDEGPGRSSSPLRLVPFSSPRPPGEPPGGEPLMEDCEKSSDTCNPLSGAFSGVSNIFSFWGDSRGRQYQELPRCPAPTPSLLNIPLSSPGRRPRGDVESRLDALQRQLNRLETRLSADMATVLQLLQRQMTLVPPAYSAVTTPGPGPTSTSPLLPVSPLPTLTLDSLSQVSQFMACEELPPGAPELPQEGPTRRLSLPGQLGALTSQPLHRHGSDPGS

**Q.** Which IC50 [1] does the source give for `COc1ccc(C(NC(=O)c2cnc(-c3cccnn3)nc2O)c2ccc(OC)cc2)cc1` here?
**A.** The IC50 was greater than 30 µM.

**Q.** And the bioavailability [2]?
**A.** The bioavailability was 36%.

**Q.** And the Cmax [3]?
**A.** Its Cmax is 11 µM.

**Q.** And the Vd [4]?
**A.** Its Vd is 0.16 L/kg.

**Q.** And the half-life [5]?
**A.** The half-life was 9.3 h.

**Q.** And the fraction unbound [6]?
**A.** The fraction unbound was 0.01.

**Q.** What about the half-life [7] of the same molecule?
**A.** Its half-life is 10 h.

**Q.** And the IC50 (Prolyl hydroxylase EGLN3)?
**A.** Its IC50 is 0.014 µM.

**Q.** What about the IC50 (Cytochrome P450 2B6) of the same molecule?
**A.** The IC50 was greater than 60 µM.

**Q.** What about the IC50 (Cytochrome P450 2C9) of the same molecule?
**A.** The IC50 was greater than 60 µM.

**Q.** And the IC50 (Cytochrome P450 2C8)?
**A.** Its IC50 is 1.6 µM.

**Q.** And the metabolised at 1 h, 10 µM [8]?
**A.** Its metabolised at 1 h, 10 µM is less than 10%.

**Q.** What about the metabolised at 1 h, 10 µM [9] of the same molecule?
**A.** The metabolised at 1 h, 10 µM was 34%.

**Q.** What about the Drug metabolism [10] of the same molecule?
**A.** Its Drug metabolism is “Metabolite_Detected”.

**Q.** What about the Drug metabolism [11] of the same molecule?
**A.** The Drug metabolism was “Metabolite_Detected”.

**Q.** What about the bioavailability [12] of the same molecule?
**A.** Its bioavailability is 6.3%.

**Q.** And the clearance [13]?
**A.** Its clearance is 0.13 mL/min/kg.

**Q.** What about the clearance [14] of the same molecule?
**A.** Its clearance is 0.07 mL/min/kg.

**Q.** What about the Drug recovery [15] of the same molecule?
**A.** The Drug recovery was 12%.

**Q.** What about the Drug recovery [16] of the same molecule?
**A.** The Drug recovery was less than 10%.

**Q.** What about the Cmax [17] of the same molecule?
**A.** Its Cmax is 6.8 µM.

**Q.** And the Cmax [18]?
**A.** Its Cmax is 14 µM.

**Q.** And the Cmax [19]?
**A.** The Cmax was 30 µM.

**Q.** And the Activity [20]?
**A.** Its Activity is 1 g/dL.

**Q.** And the Activity [21]?
**A.** Its Activity is 7.6 g/dL.

**Q.** And the IC50 [22]?
**A.** Its IC50 is 18 µM.
